Data from ChEMBL document CHEMBL1134773, “Design and synthesis of potent and selective alpha(4)beta(7) integrin antagonists” (J Med Chem, 2001).

What was measured:
[1] = target: T1, Integrin alpha-4/beta-7 (Homo sapiens) (UniProt P13612+P26010); test: Ability to inhibit adhesion of alpha4-beta7 integrin expressing 38-beta7 lymphoma cells to chinese hamster ovary (CHO) cells stably transfected with MAdCAM-1; assay type: cell-based
Procedure, shortened: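 38-β7 lymphoma cells (α4β7+) labelled 30 min at 37 °C with 12 μg/mL H33342, then 8×10^5/mL in buffer with 1.0 mM Ca2+/Mg2+. Preincubated 10 min at 37 °C with peptide at 1 mg/mL final. Allowed to adhere 30 min at 37 °C to confluent MAdCAM-1-transfected CHO monolayers (seeded 24 h before). Nonadherent cells removed by inverse centrifugation. Result given as % of medium control, mean of two experiments.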

[2] = target: T1, Integrin alpha-4/beta-7 (Homo sapiens); test: Inhibition of alpha4-beta7 lymphoma cell binding to CHO-VCAM-1 cells.; assay type: cell-based

| Adhesion [1] | Adhesion [2] | SMILES |
| --- | --- | --- |
| 83% | – | CSCC[C@H]1NC(=O)[C@H]([C@@H](C)O)NC(=O)[C@@H](CC(=O)O)NC(=O)[C@H](CC(C)C)NC(=O)[C@@H](CC(=O)O)NC(=O)[C@H]2CCCN2C1=O |
| 49% | – | CC(C)C[C@@H]1NC(=O)[C@@H]([C@@H](C)O)NC(=O)[C@H]2CCCN2C(=O)[C@@H](C)NC(=O)[C@H]([C@@H](C)O)NC(=O)[C@@H](CC(=O)O)NC1=O |
| 111% | – | CC(C)C[C@@H]1NC(=O)[C@@H](C)NC(=O)[C@H](C)NC(=O)[C@H]2CCCN2C(=O)[C@H]([C@@H](C)O)NC(=O)[C@@H](CC(=O)O)NC1=O |
| 81% | – | CC(C)C[C@@H]1NC(=O)[C@@H](Cc2ccc(O)cc2)NC(=O)[C@H]2CCCN2C(=O)[C@@H](CCCCN)NC(=O)[C@H]([C@@H](C)O)NC(=O)[C@@H](CC(=O)O)NC1=O |
| 115% | – | CC(C)C[C@@H]1NC(=O)[C@@H](CC(=O)O)NC(=O)[C@H]2CCCN2C(=O)[C@@H](C)NC(=O)[C@H]([C@@H](C)O)NC(=O)[C@@H](CC(=O)O)NC1=O |
| 85% | – | CC(C)C[C@@H]1NC(=O)[C@@H](Cc2ccccc2)NC(=O)[C@H]2CCCN2C(=O)[C@@H](CCCCN)NC(=O)[C@H]([C@@H](C)O)NC(=O)[C@@H](CC(=O)O)NC1=O |
| 10% | – | CC(C)C[C@@H]1NC(=O)[C@@H](Cc2ccc(C(=O)c3ccccc3)cc2)NC(=O)[C@H]2CCCN2C(=O)[C@@H](CC(=O)O)NC(=O)[C@H]([C@@H](C)O)NC(=O)[C@@H](CC(=O)O)NC1=O |
| 102% | – | CC(C)C[C@@H]1NC(=O)[C@@H](CC(=O)O)NC(=O)[C@H]2CCCN2C(=O)[C@@H](CCCCN)NC(=O)[C@H]([C@@H](C)O)NC(=O)[C@@H](CC(=O)O)NC1=O |
| 102% | – | C[C@H]1NC(=O)[C@H]2CCCN2C(=O)[C@@H](CC(=O)O)NC(=O)[C@H]([C@@H](C)O)NC(=O)[C@@H](CC(=O)O)NC(=O)[C@H](Cc2ccccc2)NC1=O |
| 47% | – | CC(C)C[C@@H]1NC(=O)[C@@H](C)NC(=O)[C@H]2CCCN2C(=O)[C@@H](CC(=O)O)NC(=O)[C@H]([C@@H](C)O)NC(=O)[C@@H](CC(=O)O)NC1=O |
| 76% | – | CC(C)C[C@@H]1NC(=O)[C@@H](CC(=O)O)NC(=O)[C@H]2CCCN2C(=O)[C@@H](Cc2ccc(O)cc2)NC(=O)[C@H]([C@@H](C)O)NC(=O)[C@@H](CC(=O)O)NC1=O |
| 100% | – | CC(C)C[C@@H]1NC(=O)[C@@H](CC(=O)O)NC(=O)[C@H]2CCCN2C(=O)[C@@H](Cc2ccccc2)NC(=O)[C@H]([C@@H](C)O)NC(=O)[C@@H](CC(=O)O)NC1=O |
| 7% | – | CC(C)C[C@@H]1NC(=O)[C@@H](C)NC(=O)[C@H]2CCCN2C(=O)[C@@H](C)NC(=O)[C@H]([C@@H](C)O)NC(=O)[C@@H](CC(=O)O)NC1=O |
| 30% | – | CC(C)C[C@@H]1NC(=O)[C@H]2CCCN2C(=O)[C@H](C)NC(=O)[C@@H](C)NC(=O)[C@H]([C@@H](C)O)NC(=O)[C@@H](CC(=O)O)NC1=O |
| 26% | – | CC(C)C[C@@H]1NC(=O)[C@@H](CCCN=C(N)N)NC(=O)[C@H]2CCCN2C(=O)[C@@H](C)NC(=O)[C@H]([C@@H](C)O)NC(=O)[C@@H](CC(=O)O)NC1=O |
| 87% | – | CC(C)C[C@@H]1NC(=O)[C@@H](CC(=O)O)NC(=O)[C@H]2CCCN2C(=O)[C@@H](Cc2c[nH]c3ccccc23)NC(=O)[C@H]([C@@H](C)O)NC(=O)[C@@H](CC(=O)O)NC1=O |
| 65% | – | CC(C)C[C@@H]1NC(=O)[C@@H](CCC(=O)O)NC(=O)[C@H]2CCCN2C(=O)[C@@H](C)NC(=O)[C@H]([C@@H](C)O)NC(=O)[C@@H](CC(=O)O)NC1=O |

Further lines, the compound ahead of its results:

| SMILES | Adhesion [1] | Adhesion [2] |
| --- | --- | --- |
| CC(C)C[C@@H]1NC(=O)C(C2CCCCC2)NC(=O)[C@H]2CCCN2C(=O)[C@@H](CC(=O)O)NC(=O)[C@H]([C@@H](C)O)NC(=O)[C@@H](CC(=O)O)NC1=O (stereo partly specified) | 58% | – |
| CC[C@H](C)[C@H]1NC(=O)[C@H](C)NC(=O)[C@@H](C)NC(=O)[C@H]([C@@H](C)O)NC(=O)[C@@H](CC(=O)O)NC1=O (stereo in doubt; P1) | 100% | – |
| CC(C)C[C@@H]1NC(=O)[C@@H](C)NC(=O)[C@H]2CCCN2C(=O)[C@@H](C)NC(=O)[C@H](C(C)C)NC(=O)[C@@H](CC(=O)O)NC1=O | 50% | – |
| C[C@H]1NC(=O)[C@H]2CCCN2C(=O)[C@@H](C)NC(=O)[C@H]([C@@H](C)O)NC(=O)[C@@H](CC(=O)O)NC(=O)CNC1=O | 105% | – |
| CC(C)C[C@@H]1NC(=O)[C@@H](C)NC(=O)[C@@H](Cc2ccccc2)NC(=O)[C@@H](CC(=O)O)NC(=O)[C@H]([C@@H](C)O)NC(=O)[C@@H](CC(=O)O)NC1=O | 63% | – |
| C[C@H]1NC(=O)[C@H]2CCCN2C(=O)[C@@H](CC(=O)O)NC(=O)[C@H]([C@@H](C)O)NC(=O)[C@@H](CC(=O)O)NC(=O)[C@@H](c2ccccc2)NC1=O | 114% | – |
| CC(C)[C@@H]1NC(=O)[C@@H](C)NC(=O)[C@H]2CCCN2C(=O)[C@@H](C)NC(=O)[C@H]([C@@H](C)O)NC(=O)[C@@H](CC(=O)O)NC1=O | 97% | – |
| CC(C)C[C@@H]1NC(=O)[C@@H](Cc2ccccc2)NC(=O)[C@@H](Cc2ccccc2)NC(=O)[C@@H](CC(=O)O)NC(=O)[C@H]([C@@H](C)O)NC(=O)[C@@H](CC(=O)O)NC1=O | 56% | – |
| NC(=O)C[C@@H]1NC(=O)CNC(=O)[C@@H](Cc2ccccc2)NC(=O)[C@@H](Cc2c[nH]cn2)NC(=O)[C@@H](CCC(=O)O)NC1=O | 100% | 93% |
| CC(C)C[C@@H]1NC(=O)[C@@H](C)NC(=O)[C@H]2CCCN2C(=O)[C@@H](C)NC(=O)CNC(=O)[C@@H](CC(=O)O)NC1=O | 91% | – |
| CC(C)C[C@@H]1NC(=O)[C@H](C)NC(=O)[C@H]2CCCN2C(=O)[C@H]([C@@H](C)O)NC(=O)[C@@H](CC(=O)O)NC1=O | 89% | – |
| CC(C)C[C@@H]1NC(=O)[C@@H](C)NC(=O)[C@H]2CCCN2C(=O)[C@@H](C)NC(=O)[C@H](CO)NC(=O)[C@@H](CC(=O)O)NC1=O | 90% | – |
| CC(C)C[C@@H]1NC(=O)[C@H]2CCCN2C(=O)[C@@H](C)NC(=O)[C@H]([C@@H](C)O)NC(=O)[C@@H](CC(=O)O)NC1=O | 74% | – |
| CC(C)C[C@@H]1NC(=O)[C@@H](C)NC(=O)[C@H](C)NC(=O)[C@@H](C)NC(=O)[C@H]([C@@H](C)O)NC(=O)[C@@H](CC(=O)O)NC1=O | 85% | – |
| C[C@H]1NC(=O)[C@H]2CCCN2C(=O)[C@@H](CC(=O)O)NC(=O)[C@H]([C@@H](C)O)NC(=O)[C@@H](CC(=O)O)NC(=O)[C@H](c2ccccc2)NC1=O | 98% | – |
| CC(C)C[C@@H]1NC(=O)[C@@H](CC(=O)O)NC(=O)[C@@H](CC(=O)O)NC(=O)[C@@H](C)NC(=O)[C@H]([C@@H](C)O)NC(=O)[C@@H](CC(=O)O)NC1=O | 99% | – |
| CC(C)C[C@@H]1NC(=O)[C@@H](C)NC(=O)[C@H]2CCCN2C(=O)[C@@H](CC(=O)O)NC(=O)[C@H](C(C)C)NC(=O)[C@@H](CC(=O)O)NC1=O | 40% | – |
| CC[C@H](C)[C@@H]1NC(=O)[C@@H](C)NC(=O)[C@H]2CCCN2C(=O)[C@@H](C)NC(=O)[C@H]([C@@H](C)O)NC(=O)[C@@H](CC(=O)O)NC1=O | 64% | – |
| CC(C)C[C@@H]1NC(=O)[C@@H]2Cc3ccccc3CN2C(=O)[C@H]2CCCN2C(=O)[C@@H](CC(=O)O)NC(=O)[C@H]([C@@H](C)O)NC(=O)[C@@H](CC(=O)O)NC1=O | 9% | – |
| CC[C@H](C)[C@@H]1NC(=O)[C@H](C)NC(=O)[C@@H](C)NC(=O)[C@H]([C@@H](C)O)NC(=O)[C@@H](CC(=O)O)NC1=O | 137% | – |
| CC(C)C[C@@H]1NC(=O)[C@@H](CC(=O)O)NC(=O)[C@@H](Cc2ccccc2)NC(=O)[C@@H](C)NC(=O)[C@H]([C@@H](C)O)NC(=O)[C@@H](CC(=O)O)NC1=O | 86% | – |
| CC(C)C[C@@H]1NC(=O)[C@H](C)NC(=O)[C@@H](C)NC(=O)[C@@H]([C@@H](C)O)NC(=O)[C@@H](CC(=O)O)NC1=O | 85% | – |
| CC[C@H](C)[C@H]1NC(=O)[C@H](C)NC(=O)[C@@H](C)NC(=O)[C@H]([C@@H](C)O)NC(=O)[C@@H](CC(=O)O)NC1=O (stereo in doubt; P6) | 63% | – |
